An excerpt weighted towards active compounds, which were near 0.79% of everything screened.
mIAP block: mouse IAP inhibition; purified mouse IAP, CDP-Star luminescence, 30 min; inhibition, % at 10 µM; 0.2% of 330,000 active;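 active means inhibition of at least 40% at 10 µM in the primary screen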;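 further: plate controls were DMSO with enzyme for no effect and no enzyme wells for full effect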
hIAP block: blocks human intestinal alkaline phosphatase | 0.12% of 330,000 active | inhibition, % at 10 µM | AID 2544 | purified IAP, CDP-Star luminescence, 30 min | P09923;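 active means inhibition reaching a set limit with compound at 10 µM in the primary screen, cut at about 35% in these data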;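 further: plate controls were DMSO wells with enzyme for no effect and no-enzyme buffer wells for full effect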
Target sequence (P09923 whole entry, looked up): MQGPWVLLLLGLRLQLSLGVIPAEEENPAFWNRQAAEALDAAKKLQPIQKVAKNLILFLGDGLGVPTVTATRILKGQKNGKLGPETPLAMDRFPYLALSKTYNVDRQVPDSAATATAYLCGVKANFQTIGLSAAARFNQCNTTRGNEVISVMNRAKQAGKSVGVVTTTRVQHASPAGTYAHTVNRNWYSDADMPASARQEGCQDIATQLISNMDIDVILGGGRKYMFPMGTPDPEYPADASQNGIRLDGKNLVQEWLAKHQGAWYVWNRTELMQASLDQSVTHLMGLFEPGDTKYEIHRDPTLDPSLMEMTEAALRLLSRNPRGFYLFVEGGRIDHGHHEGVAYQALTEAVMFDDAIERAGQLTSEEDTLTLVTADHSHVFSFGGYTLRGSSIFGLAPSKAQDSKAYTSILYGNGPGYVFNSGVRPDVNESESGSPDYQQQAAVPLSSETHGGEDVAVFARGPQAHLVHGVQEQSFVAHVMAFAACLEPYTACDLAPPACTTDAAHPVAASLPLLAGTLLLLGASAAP
mIAP act: mouse IAP activation. AID 2805. muIAP, CDP-Star luminescence, 30 min; hits give high values; 1 = vehicle-only enzyme signal, 0 = enzyme-free wells. activation factor at 10 µM. 0.24% of 330,000 active;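 active means activation factor of at least 2 at 20 µM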
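System: mouse IAP enzyme. Reagent: CDP-Star chemiluminescent phosphatase substrate. Benchmarks: DMSO wells, no-enzyme wells. Times: 30 min enzyme-substrate-compound incubation at room temperature. Detection: luminescence from enzymatic CDP-Star hydrolysis. Doses: test compounds delivered from DMSO solution.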
hIAP activ: increases human intestinal alkaline phosphatase activity. 0.16% of 330,000 active. activation factor at 10 µM. purified human IAP, CDP-Star luminescence, 30 min; hits give high values; 1 = vehicle-only enzyme, 0 = enzyme-free background. P09923;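 active means activation factor of the enzyme at least 2-fold when tested at 20 µM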
bIAP inhibitor: blocks bovine intestinal alkaline phosphatase activity | purified bovine IAP, CDP-star luminescence, 30 min | inhibition, % at 20 µM | 190,000 tested, under 10 active | AID 1019;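 active means over 50% inhibition of intestinal alkaline phosphatase at 20 µM in the single-dose screen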
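Assay system: bovine IAP enzyme; medium: DEA buffer 100 mM, pH 9.8, with MgCl2 1.0 mM, ZnCl2 0.02 mM; doses: 20 µM single dose; incubation: enzyme reaction for 30 min at room temperature; detection: CDP-star luminescence signal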
bIAP activator: increases bovine intestinal alkaline phosphatase activity. purified bovine IAP, CDP-star luminescence, 30 min; hits give high values; fold of DMSO-control signal, blank-subtracted. 0.17% of 200,000 active. AID 1016. activation factor at 20 µM;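 active means activation factor of 2 or more at 20 µM, a signal rise over negative controls twice the positive control's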
mIAP inh confirm: mouse IAP inhibition confirmation | shares compounds with mIAP block | purified mouse IAP, CDP-Star luminescence, 30 min | inhibition, % at 10 µM | 4.7% of 11,000 active;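 active means inhibition of at least 40% at 10 µM in either of the two replicates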;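 further: plate controls were DMSO wells with enzyme for no effect and buffer wells lacking enzyme for full effect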
Active calls of the source: *.

What do the screens show for `CCCCNC(=O)C(C1CCCCC1)N(CCN(C)C)C(=O)CCCN1C(=O)NC(c2ccc(-c3ccccc3)cc2)C(C(=O)OCc2ccccc2)=C1C` (stereo unspecified)?
mIAP block: -168; mIAP act: 2.7*; mIAP inh confirm: -148

What do the screens show for `OC[C@@H]1[C@@H](c2ccc(Cl)cc2)C(c2cccc(Cl)c2)=NN1c1ccccc1`?
mIAP block: -133; mIAP act: 2.3*; mIAP inh confirm: -120

What do the screens show for `COc1ccc(S(=O)(=O)N(C)C[C@H]2Oc3ccc(NC(=O)Nc4ccccc4)cc3C(=O)N([C@H](C)CO)C[C@@H]2C)cc1`?
mIAP block: -208; hIAP block: 2; mIAP act: 3.1*; hIAP activ: 0.98; mIAP inh confirm: -115

Results for Cc1ccc(NC(=O)CCNS(=O)(=O)c2ccc3[nH]c(=O)oc3c2)cc1F ?
mIAP block: 42*; hIAP block: 8; mIAP act: 0.58; hIAP activ: 0.92; mIAP inh confirm: 51*

What do the screens show for `COc1ccc(C)cc1S(=O)(=O)N(C)CC(=O)N1CCCC1`?
mIAP block: -1; hIAP block: 11; mIAP act: 1; hIAP activ: 0.89

How did COc1cc(/C=C2\CCC/C(=C\c3ccc(O)c(OC)c3)C2=O)ccc1O do in these assays?
mIAP block: 30; hIAP block: 34; mIAP act: 0.69; hIAP activ: 0.66

Results for COCCn1nnnc1C(c1cc2c(C)cc(C)cc2[nH]c1=O)N1CCCCCC1 (stereo unspecified) ?
mIAP block: 13; hIAP block: 27; mIAP act: 0.87; hIAP activ: 0.73; bIAP inhibitor: -11; bIAP activator: 1.1

Results for O=C(COC(=O)c1ccc(S(=O)(=O)NCc2ccco2)cc1)Nc1ccccc1 ?
mIAP block: 0; hIAP block: -4; mIAP act: 1; hIAP activ: 1

What do the screens show for `Cc1ccc(C)c(NS(=O)(=O)c2ccc3[nH]c(=O)oc3c2)c1`?
mIAP block: 84*; hIAP block: -7; mIAP act: 0.16; hIAP activ: 1.1; bIAP inhibitor: -6; bIAP activator: 1.1; mIAP inh confirm: 89*

How did CC(Cc1n[nH]c(=S)n1N)c1ccccc1 (stereo unspecified) do in these assays?
mIAP block: 5; hIAP block: 14; mIAP act: 0.95; hIAP activ: 0.86

What do the screens show for `CCOc1ccccc1NC(=O)NCCc1c[nH]c2ccccc12`?
mIAP block: -21; hIAP block: -20; mIAP act: 1.2; hIAP activ: 1.2

How did O=C(Nc1ccc(Cl)cc1)Nc1ccc(Cl)c(Cl)c1 do in these assays?
mIAP block: -227; hIAP block: -17; mIAP act: 3.3*; hIAP activ: 1.2; mIAP inh confirm: -127

What do the screens show for `CC(NC(=O)Nc1ccccc1)C(c1cccs1)N1CCOCC1` (stereo unspecified)?
mIAP block: -2; hIAP block: 3; mIAP act: 1; hIAP activ: 0.97; bIAP inhibitor: 4; bIAP activator: 1

What do the screens show for `COC(=O)c1ccc(OS(=O)(=O)N(C)C)cc1`?
mIAP block: 4; hIAP block: -1; mIAP act: 0.96; hIAP activ: 1; bIAP inhibitor: -10; bIAP activator: 1.1

How did Cc1ccc(-c2csc(N)n2)s1 do in these assays?
mIAP block: 68*; hIAP block: 23; mIAP act: 0.32; hIAP activ: 0.77; bIAP inhibitor: 3; bIAP activator: 1; mIAP inh confirm: 78*

How did O=C(NCc1cccs1)Nc1cccc(Cl)c1 do in these assays?
mIAP block: -84; hIAP block: -4; mIAP act: 1.8; hIAP activ: 1

What do the screens show for `C#CCOCCOCCOCCNc1nc(N2CCN(C(=O)CCCCCCCCCCNC(=O)[C@H]([C@@H](C)CC)n3cc(CCCCN=C(N)N)nn3)CC2)nc(N2CCN(C(=O)CCCCCCCCCCNC(=O)[C@H]([C@@H](C)CC)n3cc(CCCCN=C(N)N)nn3)CC2)n1`?
mIAP block: inactive; hIAP block: -47; mIAP act: 10*; hIAP activ: 1.5; mIAP inh confirm: inactive

What do the screens show for `CCOc1ccccc1NC(=O)CN1CCC(NC(=O)Nc2ccccc2)CC1`?
mIAP block: -249; hIAP block: -81; mIAP act: 3.5*; hIAP activ: 1.8; mIAP inh confirm: -199

Results for N#Cc1cccc(NC(=O)CCNS(=O)(=O)c2ccc3[nH]c(=O)oc3c2)c1 ?
mIAP block: 75*; hIAP block: 17; mIAP act: 0.25; hIAP activ: 0.83; mIAP inh confirm: 75*

What do the screens show for `O=c1nc2s/c(=C\c3ccco3)c(=O)n2nc1Cc1ccc(F)cc1`?
mIAP block: 46*; hIAP block: 13; mIAP act: 0.54; hIAP activ: 0.87; bIAP inhibitor: 12; bIAP activator: 0.9; mIAP inh confirm: 58*

How did O=C(NNC(=O)c1ccc(O)cc1O)c1ccc(-c2ccccc2)cc1 do in these assays?
mIAP block: 43*; hIAP block: -42; mIAP act: 0.57; hIAP activ: 1.4; mIAP inh confirm: 40*

How did COc1ccccc1NC(=O)Nc1ccc(-n2ccc(C(F)(F)F)n2)cc1 do in these assays?
mIAP block: -46; hIAP block: -4; mIAP act: 1.5; hIAP activ: 1

Results for On1nnc2ccccc21 ?
mIAP block: -9; hIAP block: -5; mIAP act: 1.1; hIAP activ: 1

What do the screens show for `Nc1cccc2cnccc12`?
mIAP block: 4; hIAP block: -13; mIAP act: 0.96; hIAP activ: 1.1; bIAP inhibitor: 0; bIAP activator: 1

Results for O=C(O)c1ccc2nc(-c3ccco3)c(-c3ccco3)nc2c1 ?
mIAP block: 48*; hIAP block: -11; mIAP act: 0.52; hIAP activ: 1.1; bIAP inhibitor: -25; bIAP activator: 1.3; mIAP inh confirm: 66*

Results for CC(=O)Nc1cccc(-c2csc(N)n2)c1 ?
mIAP block: -6; hIAP block: -16; mIAP act: 1.1; hIAP activ: 1.2; bIAP inhibitor: 6; bIAP activator: 0.9

Results for O=c1[nH]c2ccc(S(=O)(=O)N3CCCCC3)cc2o1 ?
mIAP block: 80*; hIAP block: 4; mIAP act: 0.2; hIAP activ: 0.96; bIAP inhibitor: 11; bIAP activator: 0.9; mIAP inh confirm: 74*

How did COC(=O)c1ccc(N2NC(=O)/C(=C/c3cc(OC)c(OC)c(OC)c3)C2=O)cc1 do in these assays?
mIAP block: -2; hIAP block: 1; mIAP act: 1; hIAP activ: 0.99

How did O=c1c(O)cccc2cc(O)c(O)c(O)c12 do in these assays?
mIAP block: 61*; hIAP block: -14; mIAP act: 0.39; hIAP activ: 1.1; mIAP inh confirm: 74*
